Consider eight molecules from ChEMBL document CHEMBL1151955, “Activation of PPARgamma by metabolites from the flowers of purple coneflower (Echinacea purpurea)” (J Nat Prod, 2009).

Active and inactive are the calls of the source. No cut-off for these calls is given here.

In series [1] the target is T1, Peroxisome proliferator-activated receptor gamma (Homo sapiens) (UniProt P37231).
T1 sequence (whole entry): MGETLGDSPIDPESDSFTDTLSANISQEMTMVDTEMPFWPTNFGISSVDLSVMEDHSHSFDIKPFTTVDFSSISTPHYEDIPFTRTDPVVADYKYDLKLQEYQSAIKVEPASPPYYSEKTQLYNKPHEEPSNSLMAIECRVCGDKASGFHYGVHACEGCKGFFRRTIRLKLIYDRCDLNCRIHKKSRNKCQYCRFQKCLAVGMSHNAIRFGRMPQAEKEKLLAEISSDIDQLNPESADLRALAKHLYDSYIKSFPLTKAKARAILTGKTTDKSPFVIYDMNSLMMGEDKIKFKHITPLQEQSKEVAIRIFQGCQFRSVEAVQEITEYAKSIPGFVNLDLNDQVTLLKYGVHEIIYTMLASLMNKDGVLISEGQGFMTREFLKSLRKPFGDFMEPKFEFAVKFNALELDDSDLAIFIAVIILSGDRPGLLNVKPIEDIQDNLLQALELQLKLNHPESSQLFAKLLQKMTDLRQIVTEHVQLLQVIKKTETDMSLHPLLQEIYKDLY
Description: Agonist activity at human PPARgamma ligand binding domain expressed in MEF cells co-transfected with Gal4-responsive luciferase vector assessed as photinus/renilla luciferase activity at 40 uM by transactivation assay relative to control. The class given is cell-based. An outline of the steps: (§1)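 Mouse embryonic fibroblasts were transiently transfected at 50-70% confluence. Each well got 2.5 ng pRL-CMV Renilla vector, 30 ng Gal4-responsive luciferase reporter and 15 ng pM-hPPARγ-LBD. Medium was changed at 6 h to DMEM with vehicle (0.1% DMSO), 1 µM rosiglitazone or compound. Cells were lysed 18 h post-transfection for dual luciferase. Photinus was normalized to Renilla and expressed as fold over vehicle. Triplicates, each read in duplicate.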

Series [2] deals with 3T3-L1. Description: Induction of adipocytes differentiation in mouse 3T3L1 cells at > 200 uM treated after 48 hrs postconfluence measured after 8 days using MDI protocol. Type of series: functional, cell-based. In short, it runs like this: (§2)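 3T3-L1 cells were induced two days postconfluence in DMEM/10% FBS with compound plus 1 µM dexamethasone, 0.5 mM isobutylmethylxanthine and 1 µg/mL insulin. At 48 h they were refed with compound and 1 µg/mL insulin. From day 4 medium was DMEM/10% FBS, changed every second day. At day 8 cells were formaldehyde-fixed and stained with Oil Red O. Triplicate, three concentrations.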

Series [3] has as its system 3T3-L1. Description: Induction of adipocytes differentiation in mouse 3T3L1 cells at > 200 uM treated after 48 hrs postconfluence measured after 8 days using DEX protocol. The class given is functional, cell-based. An outline of the steps:
(§3)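 3T3-L1 cells were grown in DMEM with 10% calf serum. Two days postconfluence (day 0) they were induced in DMEM/10% FBS with compound plus 1 µM dexamethasone, then refed at 48 h with compound. From day 4 medium was DMEM/10% FBS, changed every second day. At day 8 cells were formaldehyde-fixed and stained for triacylglycerol with Oil Red O. Triplicate, three concentrations.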

Series [4] has as its target T1, Peroxisome proliferator-activated receptor gamma (Homo sapiens). The experiment in a line: Agonist activity at human PPARgamma ligand binding domain expressed in MEF cells co-transfected with Gal4-responsive luciferase vector assessed as photinus/renilla luciferase activity at 30 uM by transactivation assay relative to control. The class given is cell-based. In short, it runs like this:
as §1

The subject of series [5] is 3T3-L1. The experiment in a line: Increase in insulin-stimulated [14C]2-deoxy-D-glucose uptake in mouse 3T3L1 cells after 48 hrs by scintillation counting. Type of series: functional, cell-based. An outline of the steps: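 MDI-differentiated 3T3-L1 adipocytes were treated with compound or 1 µM rosiglitazone from day 8 for 48 h, then serum-starved 2 h at 37 °C. Cells were incubated in KRHB pH 7.4 for 30 min, insulin was added for 15 min, then [14C]2-deoxy-D-glucose at 1.0 mM final glucose for 15 min. Background came from 20 µM cytochalasin B wells. Scintillation counting, 8 wells per condition, mean ± SEM.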

Another series has as its system MEF. The experiment in a line: Apparent cytotoxicity against MEF at 100 uM. The class given is cell-based. To be noted: mouse.
Series [6] has as its target T1, Peroxisome proliferator-activated receptor gamma (Homo sapiens). Description: Agonist activity at human PPARgamma ligand binding domain expressed in MEF cells co-transfected with Gal4-responsive luciferase vector assessed as photinus/renilla luciferase activity at 100 uM by transactivation assay relative to control. Type of series: cell-based. In short, it runs like this: as §1

Series [7] shares this target. Description: Agonist activity at human PPARgamma ligand binding domain expressed in MEF cells co-transfected with Gal4-responsive luciferase vector assessed as photinus/renilla luciferase activity at 80 uM by transactivation assay relative to control. Type of series: cell-based. In short, it runs like this: as §1
Series [8] concerns 3T3-L1. Description: Induction of adipocytes differentiation in mouse 3T3L1 cells treated after 48 hrs postconfluence measured after 8 days using DEX protocol. Type of series: functional, cell-based. An outline of the steps: as §3
For series [9], the system named is 3T3-L1. The experiment in a line: Induction of adipocytes differentiation in mouse 3T3L1 cells treated after 48 hrs postconfluence measured after 8 days using MDI protocol. The class given is functional, cell-based. An outline of the steps: as §2

With `CC/C=C\C/C=C\C/C=C\CCCCCCCC(=O)O`, the fold change (FC) in [1] stood at 10.
Regarding `C/C=C/C=C\C/C=C\CCCCC/C=C/C(=O)NCC(C)C`, the outcome with 3T3-L1 [2] and in the series with 3T3-L1 [3] was inactive. In addition, the fold change (FC) in [4] is 10. Besides, the results for the Activity result in the series on 3T3-L1 [5] and in the series with MEF were “Dose-dependent effect” and “Toxic”, respectively.
Turning to `CCCCCC/C=C\CCCCCCCC(=O)O`, in series [1], the fold change (FC) was 10.
Turning to `C/C=C/C=C\CC/C=C/C=C/C(=O)NCC(C)C`, the fold change (FC) in series [6] worked out at 2.
For `CCCCC/C=C\C/C=C\CCCCCCCC(=O)O`, in [1], the fold change (FC) amounted to 10.
On to `CCCCCCC/C=C/C=C/C(=O)NCC(C)C`, for which the fold change (FC) in series [7] amounted to 4. Further, the outcome in the series with 3T3-L1 [8] and in the series with 3T3-L1 [9] was Active. The Activity entry with MEF is “Toxic”.
In the case of `C/C=C\C#CCC/C=C\C=C\C(=O)NCC(C)C`, in series [6], the fold change (FC) worked out at 2.
For `C/C=C\C=C/CC/C=C/C=C/C(=O)NCC(C)C`, the fold change (FC) in series [6] was 2.
